Our source for the IC50 and Ratio IC50 values is ChEMBL document CHEMBL1152572, “Synthesis and antimalarial activity of new chloroquine analogues carrying a multifunctional linear side chain” (Bioorg Med Chem, 2009).

For assay [1], the system named is Plasmodium falciparum. The assay is described as follows: Antiplasmodial activity against chloroquine-sensitive Plasmodium falciparum HB3 assessed as SYBR Green 1 fluorescence emission after 72 hrs. The format is functional, organism-based. The settings on record: HB3, 72 h. A digest of the protocol:
(§1)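 Sorbitol-synchronized P. falciparum cultures (>95% ring stage) exposed to serial drug dilutions in complete medium at 0.5% parasitemia, 1% hematocrit final. Incubated 72 h, 37 °C. SYBR Green I then added, 1 h at 37 °C. Fluorescence read at 530 nm emission, 490 nm excitation. Each dilution run in triplicate; IC50 averaged from at least two separate assays.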

Assay [2] has as its system Plasmodium falciparum. Description: Antiplasmodial activity against chloroquine-resistant Plasmodium falciparum Dd2 assessed as SYBR Green 1 fluorescence emission after 72 hrs. It counts as functional, organism-based. The settings on record: Dd2, 72 h. Put shortly:
as §1

Assay [3] is described as follows: Resistance index, ratio IC50 for chloroquine-resistant Plasmodium falciparum Dd2 to IC50 for chloroquine-sensitive Plasmodium falciparum HB3. It counts as functional.

Molecules are shown by their SMILES.

The IC50 is the concentration that gives 50% inhibition.

For the compound `CCN(CC)CCC(=O)NCCCOc1ccnc2cc(Cl)ccc12`, the half-inhibitory concentration (IC50) in the assay on Plasmodium falciparum [1] came out at 2.31 µM; in the assay on Plasmodium falciparum [2], 0.752 µM. In assay [3], the Ratio IC50 was found to be 0.3.
In the same order, the values of `CCN(CC)CCCCNCCNc1ccnc2cc(Cl)ccc12` are 0.0307 µM, 1.27 µM and 41.5.
As for `CCN(CC)CCCCCNCCNc1ccnc2cc(Cl)ccc12`, the IC50 in the assay on Plasmodium falciparum [1] came out at 0.0289 µM; in the assay on Plasmodium falciparum [2], 0.459 µM. The Ratio IC50 in assay [3] amounted to 15.9.
Turning to `CCN(CC)CCCCN(CC)CCNc1ccnc2cc(Cl)ccc12`, the IC50 was 0.0051 µM with Plasmodium falciparum [1] and 0.0362 µM with Plasmodium falciparum [2]. In addition, in assay [3], the Ratio IC50 is 7.1.
For the compound `CCN(CC)CCCCCCN(CC)CCNc1ccnc2cc(Cl)ccc12`, the values for the IC50 with Plasmodium falciparum [1] and in the assay with Plasmodium falciparum [2] were 0.005 µM and 0.0199 µM, respectively. Moreover, the Ratio IC50 in assay [3] turned out to be 4.
For `CCN(CC)CCCCC(=O)NCCNc1ccnc2cc(Cl)ccc12`, the values for the 50% inhibitory concentration (IC50) in the assay with Plasmodium falciparum [1] and with Plasmodium falciparum [2] were 0.228 µM and 1.19 µM, respectively. The Ratio IC50 in assay [3] turned out to be 5.2.
In the same order, the values of `CCN(CC)CCCN(CC)CCOc1ccnc2cc(Cl)ccc12` are 0.321 µM, 0.409 µM and 1.3.
As to `CCN(CC)CCCCCCNCCNc1ccnc2cc(Cl)ccc12`, the figures for the IC50 in the assay on Plasmodium falciparum [1] and in the assay with Plasmodium falciparum [2] were 0.0689 µM and 0.231 µM, respectively. Besides, the Ratio IC50 in assay [3] was 3.4.
In the same order, the values of `CCN(CC)CCCN(CC)CCCOc1ccnc2cc(Cl)ccc12` are 0.0775 µM, 0.108 µM and 1.4.
For the compound `CCN(CC)CC(=O)NCCNc1ccnc2cc(Cl)ccc12`, the IC50 in the assay with Plasmodium falciparum [1] came out at 0.715 µM; in the assay with Plasmodium falciparum [2], 3.36 µM. In addition, the Ratio IC50 in assay [3] came out at 4.7.
With `CCN(CC)CCN(CC)CCNc1ccnc2cc(Cl)ccc12`, the IC50 stood at 0.005 µM in the assay on Plasmodium falciparum [1] and 0.053 µM in the assay on Plasmodium falciparum [2]. Moreover, the Ratio IC50 in assay [3] was found to be 10.5.
As to `CCN(CC)CCN(CCNc1ccnc2cc(Cl)ccc12)CCN(CC)CC`, the IC50 stood at 0.007 µM in the assay with Plasmodium falciparum [1] and 0.151 µM with Plasmodium falciparum [2]. In addition, in assay [3], the Ratio IC50 is 21.5.
As for `CCN(CC)CCCCCC(=O)NCCNc1ccnc2cc(Cl)ccc12`, the IC50 with Plasmodium falciparum [1] worked out at 0.287 µM; in the assay on Plasmodium falciparum [2], 2.7 µM. The Ratio IC50 in assay [3] is 9.4.
Take `CCN(CC)CCCC(=O)NCCNc1ccnc2cc(Cl)ccc12`: the IC50 was found to be 0.225 µM with Plasmodium falciparum [1] and 1.19 µM in the assay with Plasmodium falciparum [2]. Also, the Ratio IC50 in assay [3] stood at 5.3.
With `CCN(CC)CCCCCN(CC)CCNc1ccnc2cc(Cl)ccc12`, the IC50 amounted to 0.0089 µM in the assay with Plasmodium falciparum [1] and 0.0387 µM in the assay on Plasmodium falciparum [2]. Besides, the Ratio IC50 in assay [3] turned out to be 4.3.
For `CCN(CC)CCCNCCCOc1ccnc2cc(Cl)ccc12`, the results for the 50% inhibitory concentration (IC50) in the assay with Plasmodium falciparum [1] and in the assay with Plasmodium falciparum [2] were 0.0197 µM and 0.24 µM, respectively. Besides, the Ratio IC50 in assay [3] came to 12.2.
For `CCN(CC)CCCNCCOc1ccnc2cc(Cl)ccc12`, the IC50 in the assay with Plasmodium falciparum [1] is 0.0946 µM; in the assay with Plasmodium falciparum [2] it was 0.214 µM. Moreover, in assay [3], the Ratio IC50 turned out to be 2.3.
`CCN(CC)CCC(=O)NCCOc1ccnc2cc(Cl)ccc12`: the IC50 came out at 1.71 µM in the assay with Plasmodium falciparum [1] and 1.46 µM with Plasmodium falciparum [2]. In addition, in assay [3], the Ratio IC50 came out at 0.9.
For `CCN(CC)CCNCCNc1ccnc2cc(Cl)ccc12`, the IC50 in the assay on Plasmodium falciparum [1] worked out at 0.0108 µM; in the assay on Plasmodium falciparum [2], 1.57 µM. For the same compound, the Ratio IC50 in assay [3] was determined as 145.
Take `CCN(CC)CCC(=O)NCCNc1ccnc2cc(Cl)ccc12`: the Ratio IC50 in assay [3] came to 24.1.
